Screening data: PubChem, several laboratories
NLRP3 yeast inh – blocks the NALP3 inflammasome reconstituted in yeast. Yeast reconstituted NLRP3/ASC/caspase-1, beta-gal luminescence, 24 h. inhibition, % at 10 µM. 330,000 tested, 0.39% active. AID 2825;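 active = inhibition of 50% or more; inactive = inhibition below 50%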;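 also: plate controls were induced DMSO wells for no effect and uninduced yeast grown without galactose for full effect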
IMP-1 inh – inhibitors of Pseudomonas aeruginosa IMP-1 metallo-beta-lactamase | purified IMP-1, nitrocefin hydrolysis, epi-absorbance fluorescence | 290,000 tested, 0.45% active | inhibition, % at 5.6 µM;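 active = inhibition above the mean plus 3 SD of all compounds in the same screening run, cut at about 4.5% in these data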;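 also: 0% = IMP-1 with DMSO and 100% = DMSO wells lacking enzyme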
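Assay system: purified recombinant IMP-1 beta-lactamase. Input: IMP-1 0.2 nM before substrate addition. Buffer or medium: Zinc- and detergent-supplemented HEPES buffer, pH 7.1. Schedule: 25 °C, 15 min preincubation, 25 min reaction. Signal: Epi-absorbance fluorescence, 480 nm excitation, 530 nm emission. Evaluation: percent inhibition from optical density relative to buffer-blank wells.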
PolyA inhibitor – inhibitors of polyadenylation in S. cerevisiae; S. cerevisiae SKY197-pL101 polyadenylation reporter, beta-gal luminescence; efflux-impaired pdr1/pdr3 knockout yeast; score 100 = 6 SD above DMSO; activity score, % at 12 µM; 300,000 tested, 0.02% active;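 active = lowest replicate activity score at least 50, where 100 means six control SD above control mean; inconclusive = lowest score under 50 but half or more replicates reach 50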;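 also: yeast exposed to compound for 9 h at 30 °C; higher score means more reporter readthrough which indicates perturbed polyadenylation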
SUMO Mot1 rescue – inhibitors of SUMOylation pathway: yeast Mot1-301 growth rescue; S. cerevisiae Mot1-301 growth rescue, ATP luminescence, 38.5C; percent above DMSO median, 100 means doubled; growth rescue, % at 18.8 µM; 320,000 tested, 1% active; AID 2716;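 active = every valid replicate shows activation above 250% relative to neutral control wells; inactive = the rest, any valid replicate at or below 250%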;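 also: OY570 slx delta 5 strain wells were the positive control but not used for scaling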
VIM-2 inhibitor – inhibitors of Pseudomonas aeruginosa VIM-2 metallo-beta-lactamase; purified VIM-2, nitrocefin hydrolysis, epi-absorbance fluorescence; inhibition, % at 5.6 µM; 290,000 tested, 0.89% active; AID 1527;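 active = inhibition above the mean of all tested compounds plus 3 SD, cutoff set per screening run, cut at about 7.5% in these data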;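 also: red hydrolysis product quenches plate fluorescence so inhibitors raise well fluorescence; 0% = enzyme with DMSO and 100% = DMSO without enzyme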
NALP1 inh – NALP1 inhibition | S. cerevisiae NALP1/ASC/caspase-1 growth, X-gal OD620, 72 h | inhibition, % at 10 µM | 280,000 tested, 0.61% active | AID 2071; in the data active = inhibition mostly above about 24%, no sharp cut-off; inactive = mostly below about 32%
* marks the source's active call; other numbers are inactive results; u = inconclusive; x = no result shown. Shown are actives, neighbours in structure and some others; about 2.9% of the full set was active somewhere.

SMILES | NLRP3 yeast inh | IMP-1 inh | PolyA inhibitor | SUMO Mot1 rescue | VIM-2 inhibitor | NALP1 inh
CCCc1cc(=O)oc2cc(C)cc(OC(C)C(=O)NCc3ccncc3)c12 (stereo not drawn) | 8.2 | -2.9 | -1.0 | -5.1 | 1.1 | 7.2
CCCOC(=O)C1=C(C)N(C)C(=O)NC1c1cc2c(cc1Br)OCO2 (stereo not drawn) | 9.5 | -3.9 | -10.7 | 8.3 | -1.3 | 11.1
Cc1cc(C)nc(/N=C(\N)Nc2ccc(OCCC(C)C)cc2)n1 | -1.5 | 0.7 | -2.7 | -13.9 | 0.6 | 32.8*
O=C(COC(=O)Cn1cnc2ccccc21)Nc1ccc(F)c(F)c1 | 11.0 | x | x | -15.2 | x | x
O=c1[nH]c2c(s1)C(c1ccc(O)cc1)C1C3CCC(C3)C1S2 (stereo not drawn) | 10.5 | -0.6 | 0.5 | 27.5 | 4.0 | 11.8
Cc1cccc(N2CCN(c3ccc(N4C(=O)CCCC4=O)cc3[N+](=O)[O-])CC2C)c1 (stereo not drawn) | 18.8 | -2.0 | 0.2 | 415.3* | -0.2 | 29.6
COc1ccc(/C=N/NC(=O)c2ccccc2)cc1CN1CCN(c2ccc(F)cc2)CC1 | 15.6 | -1.4 | -0.9 | -25.8 | -1.3 | 13.4
CCOC(=O)C1=C(C)N=c2s/c(=C/c3cccc([N+](=O)[O-])c3O)c(=O)n2C1c1ccccc1 (stereo not drawn) | 5.7 | -5.7 | 0.7 | 3.6 | 8.1* | -11.4
Cc1c(NCc2ccccc2O)c(=O)n(-c2ccccc2)n1C | -3.0 | -3.4 | -13.2 | -15.0 | -2.2 | 37.6*
O=C(O)CCCC(=O)Nc1nc(-c2ccc(F)cc2)cs1 | 1.7 | -3.5 | -12.2 | -7.9 | -4.3 | 12.0
O=C(NC1=NCCS1)c1ccc(C(F)(F)F)cc1 | 17.6 | -1.6 | 23.1 | -10.7 | -0.9 | 7.7
COc1ccc(Nc2cc(C)nc3ccc(OC)cc23)cc1 | 11.1 | -0.6 | 6.9 | -11.1 | 10.6* | 26.7
CCOC(=O)C1CCN(C(=O)c2c(-c3ccccc3)noc2C)CC1 | 13.3 | -2.1 | 0.5 | 765.3* | -2.8 | 7.2
COc1ccccc1OCC(=O)OC/C(O)=C(\C#N)c1nc2ccccc2[nH]1 | -1.7 | 1.5 | 1.6 | 465.5 | 11.3* | 20.4
CS(=O)(=O)c1ccc(Cl)c(NC(=O)CN2CCN(C(=O)c3cccs3)CC2)c1 | 10.4 | x | x | -6.8 | x | x
Cc1cccc(C)c1NC(=O)CN(C)CC(=O)c1c(N)n(Cc2ccccc2)c(=O)n(C)c1=O | 13.1 | x | x | -2.8 | x | x
Cc1c(C(=O)N2CCOCC2)c(S(=O)(=O)Nc2cccc(C#N)c2)c(C)n1C | 5.0 | -2.3 | 7.1 | 321.0 | -7.1 | 0.4
O=C(N/N=C(\Cc1ncc[nH]1)c1ccccc1)c1cccnc1 | -1.7 | -2.1 | x | 7.1 | -2.2 | -5.6
NC(=O)c1ccccc1N/C=C/C(=O)c1ccc(Cl)cc1Cl | x | -3.5 | 3.0 | x | 8.0* | 9.1
CC(C)c1cc(NCCOCCO)n2c(nc3ccccc32)c1C#N | 11.8 | -0.5 | 13.1 | 89.1 | 11.9* | 9.1
CCc1ccc(NC(=O)C2CCN(S(=O)(=O)c3cnc[nH]3)CC2)cc1 | 8.5 | 12.1* | 5.1 | -6.0 | 0.3 | 17.7
Cc1ccccc1C(=O)NCCN1CCOCC1 | 7.2 | -1.3 | 5.3 | -3.5 | -3.8 | -2.4
O=C(O)C(c1ccccc1)N1C(=O)/C(=C\c2ccc(-c3ccccc3Cl)o2)SC1=S (stereo not drawn) | 20.3 | 9.4* | -9.9 | -15.3 | 0.3 | 8.2
C=CCOc1ccc(C(=O)/C=C2/C(=O)Nc3ccccc32)cc1 | 36.2 | -3.7 | -17.7 | -10.5 | -2.6 | 2.8
Cc1cc(C)n(-c2cccc(Cl)c2C#N)n1 | 22.0 | -4.2 | -5.9 | 49.3 | 8.7* | x
SMILES | NLRP3 yeast inh | IMP-1 inh | PolyA inhibitor | SUMO Mot1 rescue | VIM-2 inhibitor | NALP1 inh
O=C(NCCc1cnc[nH]1)c1ccc(-c2ccccc2)cc1 | 9.4 | -3.0 | -8.6 | -8.3 | -1.2 | 4.0
Cc1nc(CNS(=O)(=O)c2ccc(F)cc2)cs1 | 12.4 | -4.2 | -0.7 | 2.6 | -2.9 | 18.9
Cc1ccnc(NC(c2ccccc2O)c2oc(CO)cc(=O)c2O)c1 (stereo not drawn) | 12.4 | -3.8 | 12.6 | 6.1 | 0.1 | 9.8
Cc1cc(S(=O)(=O)Nc2cc(C)c(O)c(C)c2)c(C)s1 | 1.4 | -2.4 | 8.9 | 71.0 | -2.0 | 40.0*
NNC(=O)c1cc(C23CC4CC(CC(C4)C2)C3)[nH]n1 | 5.7 | -4.6 | -13.7 | 47.2 | -3.8 | -4.9
CCN1CCN(C(=S)Nc2ccc(Cl)c(Cl)c2)CC1 | 7.8 | -1.1 | -3.2 | 4.2 | -2.1 | 50.8*
CNCc1ccccc1Sc1cc(O)ccc1O | 17.9 | 2.9 | x | 183.9 | 1.1 | 56.0*
COc1ccc(S(=O)(=O)N2CCOCC2)cc1C(=O)N(C)Cc1ccco1 | -11.7 | x | x | -1.2 | x | x
NC(CSS(=O)(=O)O)=NCCC12CC3CC(CC(O)(C3)C1)C2 | 3.2 | 5.4* | 2.4 | -23.6 | 0.3 | 12.0
CCOC(=O)N1CCN(C(=O)CN(C2CCCCC2)S(=O)(=O)c2ccc(F)cc2)CC1 | 7.9 | -1.8 | -8.0 | -19.9 | -2.8 | 38.1*
O=C(O)C1C2CCC(O2)C1C(=O)Nc1ccc(Cl)cc1F (stereo not drawn) | 1.8 | -4.5 | 5.5 | 633.0* | -2.8 | -0.3
O=C(NC(=S)Nc1cc(-c2nc3ccccc3[nH]2)ccc1Cl)c1ccc2c(c1)OCO2 | 10.5 | 1.7 | -11.4 | -27.9 | 0.5 | 16.4
CN(C)S(=O)(=O)c1cc(NC(=O)c2ccc(-n3ccnc3)c([N+](=O)[O-])c2)ccc1Cl | -0.8 | -2.9 | -0.8 | -13.7 | 8.0* | 14.6
CN(CC(=O)NCc1ccccc1)S(=O)(=O)c1cnc[nH]1 | 11.8 | -3.1 | 17.7 | -14.8 | -0.7 | 44.9*
Cc1ccc(C)c(SCC(=O)Nc2cccnc2Cl)c1 | 35.2 | -2.7 | -9.6 | x | -4.8 | 33.2*
CC(=O)N1CCN(c2ccc(S(=O)(=O)NCCN(C(C)C)C(C)C)cc2[N+](=O)[O-])CC1 | 21.9 | -3.4 | 11.7 | 7.9 | -1.4 | 12.0
O=C(COC(=O)c1ccc2c(c1)OCCO2)Nc1cc(Cl)ccc1Cl | 11.0 | -7.6 | 7.7 | 320.9* | -0.6 | -7.5
CN1C[C@@H]2C[C@@H](C3=Cc4cc(Cl)ccc4OC3)N3CCC[C@@]23C1=O | 5.9 | -0.8 | -8.4 | -1.3 | -3.2 | 0.3
Cc1ccc(S(=O)(=O)N2CCN(C(=O)Cn3nc(C(=O)O)c4ccccc4c3=O)CC2)cc1 | 4.3 | -2.5 | 2.8 | -3.6 | -1.5 | 3.8
O=C(COc1ccc([N+](=O)[O-])cc1Cl)NCCc1ccccc1 | 37.5 | -4.3 | 9.6 | 1.3 | 0.2 | 73.0*
Cc1cc(Nc2cccc(F)c2)nc(NCc2ccccc2)n1 | 15.9 | -3.1 | -5.2 | 79.0 | -1.1 | 71.7*
O=C(NCCN1CCOCC1)c1ccc2c(c1)N(Cc1ccccc1)C(=O)CS2 | 8.9 | -3.8 | 13.6 | 4.5 | 0.8 | -8.5
O=[N+]([O-])c1ccc(N/N=C/c2cccc(O)c2O)cc1 | 46.9 | -0.6 | -5.0 | 317.4* | -0.3 | 14.5
